Assay results as given in paper PMC6136352 (Journal of Enzyme Inhibition and Medicinal Chemistry, 2018).

Key:
[1] = tested on: KG1a cells; test: MTT cytotoxicity assay, KG1a; format: cell-based, human; conditions: for IC50: Homo sapiens, KG-1a, 72 h, read-out: IC50 KG1a
In short: (§1)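 Exponentially growing leukaemia lines were seeded at 1 × 10⁴ cells/well in supplemented RPMI 1640. After 24 h, test compounds were added over a concentration range for 72 h, with adriamycin as positive control. MTT (5 mg/ml stock) was added for 4 h. Plates were spun at 2000 rpm for 20 min, the supernatant replaced by DMSO, and absorbance read at 570 nm. IC50 was fitted; each value is the mean of three independent experiments.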

[2] = tested on: HL-60 cells; test: MTT cytotoxicity assay, HL-60; format: cell-based; conditions: Homo sapiens, HL-60, 72 h, read-out: IC50 HL-60
In short: as §1

[3] = cited from earlier work
[4] = cited from earlier work; remark: listed apart in the source

Question: Which results are given for `COc1cccc2c1C(=O)c1c(O)c3c(c(O)c1C2=O)C[C@@](O)(C(=O)CO)C[C@@H]3O[C@H]1C[C@H](N)[C@H](O)[C@H](C)O1` [ADR, adriamycin]?
Answer: IC50 [1]: 750 ± 50 nM; drop of activity against KG1a than that against HL-60 ([1]; ratio of IC50 values): 34 folds; IC50 [2]: 22 ± 5 nM

Question: Which results are given for `C=C1C(=O)O[C@H]2[C@H]1CC/C(C)=C/CC[C@@]1(C)O[C@@H]21` [PTL, Parthenolide]?
Answer: IC50 [1]: 6100 ± 1800 nM; IC50 [2]: 3800 ± 1200 nM; solubility [3]: poor solubility; stability in acidic and basic conditions [4]: instability in both acidic and basic conditions
